Experimental findings from ChEMBL document CHEMBL5113395, “Azetidin-2-one-based small molecules as dual hHDAC6/HDAC8 inhibitors: Investigation of their mechanism of action and impact of dual inhibition profile on cell viability” (Eur J Med Chem, 2022) are described below.

As a reminder, the IC50 is the concentration needed to halve the response being measured. The solubility is how much of the substance goes into solution per volume. Low readings indicate little dissolved substance, high ones much dissolved substance. As usually defined, the half-life is how long it takes for the measured level to halve.

≈ marks a conversion by molar mass, not a printed value. Calls of active or inactive are those of the source. The calls are words filed in the database; no cut-off is given here.

Data set [1] addresses T1, Protein deacetylase HDAC6 (Homo sapiens, UniProt Q9UBN7).
T1 sequence (Q9UBN7 whole entry): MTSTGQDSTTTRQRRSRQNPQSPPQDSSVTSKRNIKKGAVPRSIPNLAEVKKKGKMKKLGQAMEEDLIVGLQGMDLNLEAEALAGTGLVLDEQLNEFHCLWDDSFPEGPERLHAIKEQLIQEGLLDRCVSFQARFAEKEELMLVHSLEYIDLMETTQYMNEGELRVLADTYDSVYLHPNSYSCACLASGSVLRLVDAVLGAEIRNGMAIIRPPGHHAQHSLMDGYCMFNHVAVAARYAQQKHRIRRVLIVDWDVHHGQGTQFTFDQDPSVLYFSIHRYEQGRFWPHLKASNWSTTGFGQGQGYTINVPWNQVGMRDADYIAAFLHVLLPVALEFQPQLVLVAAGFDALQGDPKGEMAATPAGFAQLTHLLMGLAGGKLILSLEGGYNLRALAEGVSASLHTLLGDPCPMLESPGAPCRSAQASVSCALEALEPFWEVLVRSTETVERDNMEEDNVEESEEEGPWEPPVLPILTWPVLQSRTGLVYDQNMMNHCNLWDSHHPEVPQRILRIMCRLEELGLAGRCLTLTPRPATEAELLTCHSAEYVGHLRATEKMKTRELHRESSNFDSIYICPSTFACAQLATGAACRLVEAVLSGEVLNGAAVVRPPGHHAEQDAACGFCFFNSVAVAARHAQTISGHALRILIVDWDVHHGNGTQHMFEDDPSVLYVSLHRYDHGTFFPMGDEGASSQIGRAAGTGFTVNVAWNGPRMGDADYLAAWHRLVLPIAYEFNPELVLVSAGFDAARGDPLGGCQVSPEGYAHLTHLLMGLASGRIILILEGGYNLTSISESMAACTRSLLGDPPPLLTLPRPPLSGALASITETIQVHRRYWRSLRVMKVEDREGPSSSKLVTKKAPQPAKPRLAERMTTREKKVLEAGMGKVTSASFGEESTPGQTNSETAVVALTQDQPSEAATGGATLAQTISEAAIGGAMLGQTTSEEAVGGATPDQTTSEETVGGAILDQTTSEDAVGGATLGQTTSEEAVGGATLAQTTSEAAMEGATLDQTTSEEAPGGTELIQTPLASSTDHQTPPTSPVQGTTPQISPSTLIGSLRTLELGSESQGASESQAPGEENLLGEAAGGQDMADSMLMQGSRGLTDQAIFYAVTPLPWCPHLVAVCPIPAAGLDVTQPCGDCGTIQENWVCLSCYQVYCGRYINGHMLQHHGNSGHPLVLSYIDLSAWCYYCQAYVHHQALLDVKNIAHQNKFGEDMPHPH
As to the kind of experiment: Inhibition of recombinant human full length N-terminal GST-tagged HDAC6 expressed in Sf9 cells using ZMAL (Z-(Ac)Lys-AMC as substrate measured after 90 mins by fluorescence plate reader analysis.

For data set [2], the target named is T2, Histone deacetylase 8 (Homo sapiens, UniProt Q9BY41).
T2 sequence (Q9BY41 whole entry): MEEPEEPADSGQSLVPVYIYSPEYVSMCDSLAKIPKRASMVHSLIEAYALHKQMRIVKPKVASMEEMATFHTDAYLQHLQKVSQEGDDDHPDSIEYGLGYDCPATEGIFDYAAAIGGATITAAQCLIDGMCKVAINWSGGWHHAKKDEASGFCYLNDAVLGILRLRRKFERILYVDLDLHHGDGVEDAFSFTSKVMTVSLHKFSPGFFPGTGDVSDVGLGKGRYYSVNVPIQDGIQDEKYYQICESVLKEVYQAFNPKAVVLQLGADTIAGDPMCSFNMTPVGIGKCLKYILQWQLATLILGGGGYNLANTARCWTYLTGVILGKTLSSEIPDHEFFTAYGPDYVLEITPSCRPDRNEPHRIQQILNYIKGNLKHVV
Nature of the data set: Inhibition of recombinant human HDAC8 using FLUOR DE LYS as substrate preincubated for 15 mins followed by substrate addition measured after 1 hrs by fluorescence plate reader analysis. The gist of the method: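 Kit recombinant human HDAC8 (0.45 U/reaction) was preincubated 15 min with compound (0.5% DMSO; DMSO-only control). Fluor de Lys substrate was then added at 50 µM final and the reaction ran 1 h at 30 °C. It was quenched with 2 µM TSA in Developer II for a further 1 h at 30 °C, and fluorescence read at ex 370/em 450 nm. IC50 came from nonlinear dose–response fitting.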

Data set [3] is described as follows: Solubility of compound in PBS at pH 7.4 measured after 24 hrs by HPLC/UV/DAD analysis. In kind it is physicochemical. Summed up:
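10 mM DMSO stock diluted to 250 μM (2.5% DMSO) in 50 mM aqueous PBS pH 7.4. Standard prepared in MeCN/water 60:40. Sealed and shaken 24 h at 25 °C, PTFE-filtered and diluted 1:2 in buffer. Quantified by HPLC/UV/DAD at 254 nm against the 250 μM standard. Triplicate, averaged.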

Data set [4] in a line: Metabolic stability in human liver microsome assessed as half life at 5 uM in presence of NADPH incubated up to 60 mins by HPLC analysis. As to conditions: liver microsomes. Format: ADME. Summed up: (§1)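 Compound in MeCN was incubated at 5 µM and 37 °C in 100 mM phosphate buffer pH 7.4 with 0.5 mg/mL human or mouse liver microsomal protein. Reactions were started with an NADPH-regenerating system (2 mM NADPH, glucose-6-phosphate, G6PDH, MgCl2) and stopped with MeCN over 0–60 min. Remaining compound was measured by HPLC-UV at 254 nm, in triplicate, with first-order decay fitting.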
A general note: Liver microsomes are a subcellular fraction often used to study metabolism.

Data set [5] is described as follows: Metabolic stability in mouse liver microsome assessed as apparent decay constant at 5 uM in presence of NADPH incubated up to 60 mins by HPLC analysis. Format: ADME. As to conditions: liver microsomes. The gist of the method:
as §1

A short description of data set [6]: Metabolic stability in rat liver microsome assessed as intrinsic clearance at 5 uM measured per mg protein in presence of NADPH incubated up to 60 mins by HPLC analysis. Format: ADME. As to conditions: microsomes, 1 h. Summed up: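 Compound (in MeCN) at 5 μM incubated at 37 °C in 100 mM phosphate buffer pH 7.4 with 0.5 mg/mL liver microsomal protein (rat, mouse or human). CYP reactions started with NADPH-generating system (2 mM NADPH, glucose-6-phosphate, G6P dehydrogenase, MgCl2). Stopped with MeCN at intervals over 0–60 min. Remaining parent quantified by HPLC-UV at 254 nm. Ln % recovery vs time fitted to first-order decay. Triplicate incubations.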

Data set [7] relates to Danio rerio. As to the kind of experiment: In vivo inhibition of HDAC8 in zebrafish AB embryos assessed as increase in acetylation level of alpha-tubulin at 20 to 75 uM measured after 24 hrs by Western blot analysis. Format: functional, organism-based. As to conditions: dose 20-75 µM. Background: A western blot detects proteins with antibodies after separation by electrophoresis.

The nature of data set [8]: Toxicity in zebrafish AB embryos at 25 to 75 uM measured after 24 hrs. The settings on record: Danio rerio, in vivo.
Data set [9] can be described thus: Toxicity in zebrafish AB embryos assessed as changes in dead and live embryos at 25 to 75 uM measured after 24 hrs. The settings on record: Danio rerio, in vivo.
Data set [10] deals with Danio rerio. Nature of the data set: In vivo inhibition of HDAC6 in zebrafish AB embryos assessed as increase in acetylation level of alpha-tubulin at 25 to 75 uM measured after 24 hrs by Western blot analysis. The settings on record: dose 25-75 µM.

As to `O=C(NO)c1ccc(CC(=O)N2CCC(N3CC(c4ccccc4)(c4ccccc4)C3=O)CC2)cc1`, the results for the IC50 in data set [1] and in data set [2] were 91 nM and 113 nM, respectively.

In the case of `O=C(NO)c1ccc(CNC(=O)N2CCC(N3C(=O)[C@H](c4ccccc4)[C@H]3c3ccccc3)CC2)cc1` (racemic), the IC50 in data set [1] was determined as 21 nM; in [2], 42 nM. The solubility at 24 h in data set [3] came out at 70 µM (≈ 34.9 µg/mL). The half-life at 5 µM in [4] worked out at 54 min. The k el at 1 h, 5 µM in [5] is 0.000182 s⁻¹. Besides, in [6], the CLH turned out to be 8.43 µL/min. Besides, the outcome in data set [7] and in [10] was Active. Further, the Activity result in [8] and in [9] was “Non-Toxic” each time.

Regarding `O=C(NO)c1ccc(CNC(=O)N2CCC(N3CC(c4ccccc4)(c4ccccc4)C3=O)CC2)cc1`, the values for the IC50 in [1] and in [2] were 3.4 nM and 99 nM, respectively. The same compound displayed a solubility at 24 h in data set [3] of 10 µM (≈ 4.99 µg/mL). The half-life at 5 µM in data set [4] turned out to be 19 min. Also, the k el at 1 h, 5 µM in data set [5] was 0.000173 s⁻¹. In data set [6], the CLH was determined as 7.39 µL/min. Besides, the outcome in data set [7] and in data set [10] was Active. Besides, the Activity result in data set [8] and in data set [9] was “Non-Toxic” throughout.
